One data set concerns the target T1, P2Y purinoceptor 11 (Homo sapiens, UniProt Q96G91).
T1 sequence (Q96G91 whole entry): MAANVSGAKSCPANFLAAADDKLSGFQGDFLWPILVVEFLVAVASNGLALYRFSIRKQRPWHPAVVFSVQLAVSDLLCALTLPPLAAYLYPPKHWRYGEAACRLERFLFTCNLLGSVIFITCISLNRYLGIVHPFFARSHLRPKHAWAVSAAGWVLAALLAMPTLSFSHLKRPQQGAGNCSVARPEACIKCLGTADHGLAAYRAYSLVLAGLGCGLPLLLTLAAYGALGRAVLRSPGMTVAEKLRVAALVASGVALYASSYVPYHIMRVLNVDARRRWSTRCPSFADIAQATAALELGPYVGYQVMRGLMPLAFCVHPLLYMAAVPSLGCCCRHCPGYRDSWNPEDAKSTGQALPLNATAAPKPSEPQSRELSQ
Kind of data set: Agonist activity at human GFP-tagged P2Y11R transfected in human 1321N1 cells assessed as induction of intracellular calcium mobilization by fluorescence assay. It counts as functional, cell-based. The settings on record: read-out: EC50.

For the next data set, the species on record is Homo sapiens. Kind of data set: Selectivity ratio of EC50 for human GFP-tagged P2Y11R to EC50 for human GFP-tagged P2Y1R. In a few lines: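 1321N1 astrocytoma cells stably expressing human P2Y1-GFP or P2Y11-GFP were loaded with 2 μM fura-2 AM plus 0.02% pluronic acid in HEPES-buffered saline pH 7.4 for 30 min at 37 °C. They were then superfused at 37 °C with graded agonist concentrations. [Ca2+]i was read as the F340/F380 ratio (510 nm emission) in GFP-positive cells, at least 40 cells per point. EC50 came from concentration–response curves, n = 3.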

A short description of data set [1]: Metabolic stability in human serum assessed as compound remaining at 0.1 mg after 6 hrs by HPLC analysis. The settings on record: read-out: Stability. It counts as ADME, cell-free. A digest of the protocol: (§1)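 0.1 mg compound in water was mixed with human blood serum and RPMI-1640 medium (1:3 serum:medium) and incubated at 37 °C for 0−24 h. Remaining intact nucleotide was quantified from the change in its HPLC peak integration over time.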

Data set [2] in a line: Antioxidant activity assessed as free radical scavenging activity after 7 mins by ABTS radical cation decolorization assay. Type of data set: functional. In a few lines:
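ABTS•+ is made from 7 mM ABTS and 2.45 mM persulfate (final), left in the dark at RT for 12–16 h, then diluted in water pH 7.4 to A734 0.80. It is mixed with compound or Trolox standard (final 0–60 μM), and A734 is read at exactly 7 min. Percent inhibition is plotted against concentration, with solvent blanks. Each run is done at least three times, in triplicate.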

In data set [3] the target is P2Y purinoceptor 12 (Rattus norvegicus) (UniProt Q9EPX4). The data set is described as follows: Agonist activity at P2Y12R in rat PC12 cells assessed as decrease in FeSO4-induced ROS formation at 0.04 to 100 uM after 1 hr by DCFH-DA staining-based fluorometric analysis in presence of P2Y12R antagonist 2-MeS-AMP. The settings on record: PC-12. It counts as cell-based. A digest of the protocol:
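PC12 cells seeded 24 h in DMEM, pretreated with 50 μM 2-MeS-AMP for 20 min, then loaded with DCFH-DA (stock 2 mg/mL in ethanol, diluted 100-fold in PBS) for 20 min and washed. Test agent added at 0.04−100 μM final. Oxidation started with FeSO4 at 0.16 μM final. Incubated 1 h at 37 °C, fluorescence read at 485/530 nm. Inhibition of ROS compared with control lacking antagonist.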

In data set [4] the test system is PC-12. Kind of data set: Antioxidant activity in rat PC12 cells assessed as inhibition of Fe2+-induced ROS production after 1 hr by DCFH-DA staining-based fluorometric analysis. It counts as functional, cell-based. A digest of the protocol: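 PC12 cells grown in DMEM, seeded 24 h. Loaded with DCFH-DA (ethanol stock diluted 100-fold in PBS) for 20 min, then probe removed. Nucleotides added at final 0.2–200 μM, and oxidation started with FeSO4 at final 0.16 μM. Fluorescence at 485/530 nm read during 1 h at 37 °C. […] Mean ± SD of two experiments.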

For the next data set, the target named is P2Y purinoceptor 1 (Homo sapiens, UniProt P47900). The data set is described as follows: Agonist activity at human GFP-tagged P2Y1R transfected in human 1321N1 cells assessed as induction of intracellular calcium mobilization by fluorescence assay. Type of data set: functional, cell-based.
P2Y purinoceptor 1, sequence (P47900 whole entry): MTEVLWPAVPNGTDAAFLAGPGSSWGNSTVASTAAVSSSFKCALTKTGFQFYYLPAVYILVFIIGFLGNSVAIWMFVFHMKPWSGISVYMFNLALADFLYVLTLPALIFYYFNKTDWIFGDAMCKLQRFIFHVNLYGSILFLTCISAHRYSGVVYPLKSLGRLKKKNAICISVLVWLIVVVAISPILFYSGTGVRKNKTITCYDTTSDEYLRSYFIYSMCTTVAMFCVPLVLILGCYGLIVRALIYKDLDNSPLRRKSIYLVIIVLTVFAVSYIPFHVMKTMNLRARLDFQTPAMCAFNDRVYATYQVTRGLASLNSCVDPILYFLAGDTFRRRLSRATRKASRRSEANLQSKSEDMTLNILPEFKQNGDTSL
Data set [5] in a line: Antioxidant activity assessed as inhibiton of Fe2+-induced Fenton reaction-mediated hydroxyl radical formation from H2O2 measured for 150 secs by ESR analysis in presence of DMPO. Type of data set: functional. A digest of the protocol:
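Spin-trap ESR run at room temperature, final volume 100 μL. 5–500 μM compound is combined with ammonium iron(II) sulfate (1 mM stock) and Tris pH 7.4. After 30 s mixing, DMPO (100 mM stock) and H2O2 (100 mM stock) are added, with final pH 7.2–7.4. Spectrum is recorded 150 s after H2O2 at 9.76 GHz, 6.35 mW. Mean ± SD of three experiments.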

Data set [6] can be described thus: Half life in human serum at 0.1 mg after 6 hrs by HPLC analysis. It counts as ADME, cell-free. A digest of the protocol: as §1
A short description of data set [7]: Neuroprotective activity in rat primary cortical neurons assessed as decrease in FeSO4-induced oxidative stress measured cell vitality at 1 uM after 24 hrs by MTT assay relative to control. The arrangement: scale not given: the % may be the effect or the level left. The settings on record: Cerebral cortex neuron. It counts as functional, cell-based. A digest of the protocol:
(§2)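 Cortical neurons came from 1-day-old rat brain, were trypsin-dissociated and plated on polyornithine. They were grown in serum-free DMEM/F12 with B-27, then Ara-C treated for 48 h. Cells were treated with 0.01−5 μM nucleotide before FeSO4 (3 μM final) for 24 h. MTT 1 mg/mL was applied for 2 h at 37 °C, formazan dissolved in DMSO, absorbance read at 550 nm. Viability was expressed relative to vehicle control, mean ± SD of three independent experiments in triplicate.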

The nature of data set [8]: Neuroprotective activity in rat primary cortical neurons assessed as decrease in FeSO4-induced oxidative stress measured cell viability after 24 hrs by MTT assay. Type of data set: functional, cell-based. The settings on record: Cerebral cortex neuron. In a few lines: as §2
For data set [9], the system named is PC-12. Kind of data set: Antioxidant activity in rat PC12 cells assessed as inhibition of Fe2+-induced ROS production at 100 uM after 1 hr by DCFH-DA staining-based fluorometric analysis relative to control. The settings on record: PC-12, 1 h. It counts as functional. A digest of the protocol: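 PC12 cells in DMEM were seeded 24 h, loaded 20 min with diluted DCFH-DA and washed. Nucleotides were then added at 0.2−200 μM final. Oxidation was started with FeSO4 at 0.16 μM final and plates were incubated 1 h at 37 °C. DCF fluorescence was read at 485/530 nm, and percent inhibition of ROS was taken against untreated oxidized control.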

Activity calls are given as the source filed them. No cut-off for these calls is given here.

P2Y purinoceptor 12 (Rattus norvegicus), sequence (Q9EPX4 whole entry): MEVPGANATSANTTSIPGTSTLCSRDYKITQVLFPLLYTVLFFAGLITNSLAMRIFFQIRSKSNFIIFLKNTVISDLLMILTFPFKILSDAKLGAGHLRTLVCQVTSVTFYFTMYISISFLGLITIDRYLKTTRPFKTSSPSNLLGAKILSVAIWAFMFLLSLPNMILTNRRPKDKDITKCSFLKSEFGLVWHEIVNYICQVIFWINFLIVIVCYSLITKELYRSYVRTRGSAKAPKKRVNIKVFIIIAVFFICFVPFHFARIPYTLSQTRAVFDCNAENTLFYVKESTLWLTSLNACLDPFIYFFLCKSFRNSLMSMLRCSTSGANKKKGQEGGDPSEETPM

For `B[P@@](=O)(OC[C@H]1O[C@@H](n2cnc3c(N)nc(Cl)nc32)[C@H](O)[C@@H]1O)OP(=O)(O)O`, the EC50 came to 3.68 µM on P2Y purinoceptor 11, 0.007 µM on P2Y purinoceptor 1 and 0.17 µM in data set [8]. For the same compound, in the data set listed under Homo sapiens, the Ratio EC50 was below 530. Also, the remaining at 6 h in data set [1] amounted to 53%. Also, the IC50 came out at 40 µM in data set [2]; 0.08 µM in the data set on PC-12 [4] (Rattus norvegicus, PC-12, 1 h, read-out: IC50); 175 µM in [5]. Besides, the result in data set [3] was inactive. Further, the half-life in data set [6] was 7 h. In addition, in data set [7], the Activity is below 60%.
Consider `Nc1ncnc2c1ncn2[C@@H]1O[C@H](COP(=O)(O)OP(=O)(O)OP(=O)(O)O)[C@@H](O)[C@H]1O` [ADENOSINE TRIPHOSPHATE], for which the inhibition at 100 µM in the data set on PC-12 [9] turned out to be 45%. In addition, the IC50 in data set [2] is 60 µM; in the data set on PC-12 [4] (pc-12) it was “Not Active”; in data set [5], above 500 µM.

The record behind these values is ChEMBL document CHEMBL2384903, “Highly efficient biocompatible neuroprotectants with dual activity as antioxidants and P2Y receptor agonists” (J Med Chem, 2013).
